Assay outcomes from PubChem BioAssay.
IDH1 mut inh = IDH1 R132H (human) inhibition; O75874; IDH1 R132H reductase, diaphorase/resazurin fluorescence, 60 min; inhibition, % at 10 µM; 70,000 tested, 0.18% active; in the data active means inhibition above about 34%; inconclusive means no clear call, values can overlap the other calls; inactive means below about 11%
Target sequence (O75874 whole entry R132H): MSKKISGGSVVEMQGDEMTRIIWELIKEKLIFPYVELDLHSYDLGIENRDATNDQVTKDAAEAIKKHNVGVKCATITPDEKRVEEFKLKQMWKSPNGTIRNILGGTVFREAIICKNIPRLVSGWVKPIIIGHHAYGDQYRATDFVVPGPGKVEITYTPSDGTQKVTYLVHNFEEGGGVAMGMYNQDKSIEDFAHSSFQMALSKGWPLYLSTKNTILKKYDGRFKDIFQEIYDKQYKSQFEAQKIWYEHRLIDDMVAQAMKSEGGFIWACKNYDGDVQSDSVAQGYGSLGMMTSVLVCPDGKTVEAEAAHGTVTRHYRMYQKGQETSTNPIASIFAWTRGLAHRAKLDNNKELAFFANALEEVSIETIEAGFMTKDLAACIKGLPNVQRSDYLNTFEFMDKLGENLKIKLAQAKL
T cruzi growth-1 = T. cruzi proliferation inhibition | T. cruzi beta-gal in NIH3T3, GalScreen luminescence, 90 h | inhibition, % at 8.34 µM | 77,000 tested, 5.9% active;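 active means mean inhibition above about 93%, with at least 55% of replicates each passing it, limit read from the data, passing the limit was not always enough; inconclusive means only one of those two conditions holds; inactive means neither condition holds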
Pf Dd2 growth = P. falciparum Dd2 growth inhibition; SYBR Green, 72 h; hits give low values; activity change, % at 10 µM; 94,000 tested, 2.3% active; AID 1159554; in the data active means activity change below about -80%; inconclusive means no clear call, values can overlap the other calls
GASC1 inh = blocks human GASC-1 (KDM4C) demethylase activity; inhibition, % at 12.5 µM; 96,000 tested, 0.15% active; GST-KDM4C 2-372, H3K9me3 peptide, LANCE TR-FRET; Q9H3R0;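 active means mean replicate inhibition above about 25%, with at least 55% of replicates also reaching it, limit read from the data, passing the limit was not always enough; inconclusive means only one of those two conditions met; inactive means neither condition met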
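System: N-terminal GST-fused human GASC-1 (KDM4C) fragment, residues 2-372 / Amount: 10 nM GST-KDM4C in enzyme reaction / Also added: H3K9me3 peptide with Fe(II)/2OG / Times: 30 min demethylation and 1 h detection at room temperature / Signal: LANCE TR-FRET / Read-out basis: Fall in 671/618 emission ratio as inhibition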
T cruzi growth-2 = inhibitors of T. cruzi proliferation; inhibition, % at 8.35 µM; T. cruzi beta-gal in NIH3T3, GalScreen luminescence, 90 h; shares compounds with T cruzi growth-1; 5,600 tested, 72% active; AID 651739;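 active means mean replicate inhibition above about 95% and at least 55% of replicates individually reaching it, limit read from the data; inconclusive means only one of the two criteria is met; inactive means neither criterion is met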
T cruzi growth-3 = inhibitors of T. cruzi proliferation. shares compounds with T cruzi growth-1. T. cruzi beta-gal in NIH3T3, GalScreen luminescence, 90 h. inhibition, % at 2.09 µM. 5,600 tested, 21% active. AID 651740;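 active means mean inhibition above about 95%, with at least 55% of replicates also reaching it, limit read from the data; inconclusive means meets just one of the two conditions; inactive means meets neither condition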
3T3 cytotox = cytotoxicity in mouse NIH/3T3 fibroblasts; shares compounds with T cruzi growth-1; 5,600 tested, 14% active; NIH/3T3 viability, CellTiter-Glo ATP luminescence, 90 h; cytotoxicity (signal decrease), % at 8.35 µM; AID 651742;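 active means mean signal decrease across replicates above about 35% based on untreated-well scatter, with enough replicates individually passing, limit read from the data; inconclusive means no rule stated though some were filed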
NIH3T3 tox 2 = NIH/3T3 (mouse) viability loss; shares compounds with T cruzi growth-1; NIH/3T3 viability, CellTiter-Glo ATP luminescence, 90 h; inhibition, % at 24.9 µM; 5,600 tested, 56% active;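 active means mean loss of cell viability signal at or above a set limit, and enough replicates individually reaching it; inconclusive means meets only the mean limit or only the replicate share; inactive means meets neither condition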
Of the large screens only hits and unclear results are named; the others gave an inactive call (follow-up assays come after a bar, where shown). An excerpt weighted towards active compounds, which were near 5.8% of everything screened.

COc1cc(CNC23CC4CC(CC(C4)C2)C3)ccc1OCC(N)=O	none (no result: T cruzi growth-1, Pf Dd2 growth, GASC1 inh)
N#C[C@H]1N[C@H](CO)[C@H]1c1ccc(C#Cc2ccc(F)cc2)cc1	T cruzi growth-1 101 (no result: IDH1 mut inh) | T cruzi growth-2 101 | T cruzi growth-3 inactive | 3T3 cytotox inactive | NIH3T3 tox 2 inactive
Cc1cc(I)ccc1NC(=O)CN(c1c(C)cccc1C)S(C)(=O)=O	none (no result: T cruzi growth-1, Pf Dd2 growth, GASC1 inh)
COc1ccc(NC(=O)N2CCCCN3[C@H](C2)[C@H](c2ccc(C#Cc4ccccc4)cc2)[C@@H]3CO)cc1	T cruzi growth-1 99 (no result: IDH1 mut inh, GASC1 inh) | T cruzi growth-2 109 | T cruzi growth-3 inactive | 3T3 cytotox inactive | NIH3T3 tox 2 56
CCS(=O)(=O)N1CCCCN2[C@@H](CO)[C@H](c3ccc(-c4ccccc4F)cc3)[C@@H]2C1	T cruzi growth-1 inconclusive (no result: IDH1 mut inh) | T cruzi growth-2 104 | T cruzi growth-3 inactive | 3T3 cytotox inactive | NIH3T3 tox 2 42
COC(=O)C1=COC(O[C@@H]2O[C@H](CO)[C@@H](O)[C@H](O)[C@H]2O)[C@@H]2[C@@](C)(O)CC[C@]12O (stereo partly specified)	none (no result: T cruzi growth-1, Pf Dd2 growth, GASC1 inh)
CCOC(=O)CSc1nc2ccc(Br)cc2c(=O)n1-c1ccccc1OC	none (no result: T cruzi growth-1, Pf Dd2 growth, GASC1 inh)
C[C@@H]1CN([C@H](C)CO)C(=O)c2cc(NC(=O)Nc3ccc(C(F)(F)F)cc3)ccc2O[C@H]1CN(C)Cc1ccc(-c2ccccc2)cc1	T cruzi growth-1 123 | T cruzi growth-2 inactive | T cruzi growth-3 inconclusive | 3T3 cytotox 84 | NIH3T3 tox 2 102
O=C(NO)c1cccc(C(=O)N/N=C/c2ccc(OCc3ccccc3)cc2O)c1	none (no result: T cruzi growth-1, Pf Dd2 growth, GASC1 inh)
C[C@@H]1CN([C@H](C)CO)C(=O)c2cc(C3=CCCC3)cnc2O[C@H]1CN(C)C(=O)Nc1ccc(C(F)(F)F)cc1	T cruzi growth-1 102.2 (no result: IDH1 mut inh) | T cruzi growth-2 97.6 | T cruzi growth-3 inactive | 3T3 cytotox inactive | NIH3T3 tox 2 58.5
CCc1nc2sc3c(c2c2nnc(SCC(=O)OC)n12)CCC3	none (no result: T cruzi growth-1, Pf Dd2 growth, GASC1 inh)
COC(=O)CNC(=O)c1ccc(S(=O)(=O)N2CCOCC2)cc1	none (no result: T cruzi growth-1, Pf Dd2 growth, GASC1 inh)
C[C@@H]1CN([C@@H](C)CO)C(=O)Cc2cc(NS(=O)(=O)c3ccccc3)ccc2O[C@H]1CN(C)Cc1ccc(C(=O)Nc2ccccc2N)cc1	none
COc1cccc(-c2ccc3c(c2)O[C@@H](CN(C)Cc2cncnc2)[C@H](C)CN([C@H](C)CO)S3(=O)=O)c1	T cruzi growth-1 inconclusive | T cruzi growth-2 inconclusive | T cruzi growth-3 inactive | 3T3 cytotox 39.0 | NIH3T3 tox 2 71.6
C[C@@H]1CN([C@H](C)CO)S(=O)(=O)c2ccc(-c3ccc(C#N)cc3)cc2O[C@@H]1CN(C)C(=O)Nc1cc(F)ccc1F	T cruzi growth-1 114.6 | T cruzi growth-2 inactive | T cruzi growth-3 inactive | 3T3 cytotox inactive | NIH3T3 tox 2 77.4
OC1c2ccccc2-c2c3c(cc4c2C1NCC4)OCO3 (stereo unspecified)	none (no result: T cruzi growth-1, Pf Dd2 growth, GASC1 inh)
C[C@@H]1CN([C@H](C)CO)C(=O)c2cc(NS(=O)(=O)c3ccc(Cl)cc3)ccc2O[C@@H]1CN(C)Cc1ccc(C(F)(F)F)cc1	T cruzi growth-1 128 | T cruzi growth-2 inconclusive | T cruzi growth-3 inactive | 3T3 cytotox 94 | NIH3T3 tox 2 103
C[C@H]1CN([C@@H](C)CO)S(=O)(=O)c2ccc(-c3ccncc3)cc2O[C@H]1CN(C)Cc1ccccn1	T cruzi growth-1 103.4 (no result: IDH1 mut inh) | T cruzi growth-2 96.7 | T cruzi growth-3 inactive | 3T3 cytotox inactive | NIH3T3 tox 2 28.4
COc1ccccc1OCC(=O)Nc1ccc(C)cc1[N+](=O)[O-]	none (no result: T cruzi growth-1, Pf Dd2 growth, GASC1 inh)
